Measurements from PubChem BioAssay AID463132 (The Scripps Research Institute Molecular Screening Center, 2010).

Target: Protein phosphatase methylesterase 1 (Homo sapiens) (UniProt Q9Y570)
Test: PME-1 inhibitors blocking PP2A demethylation, late-stage follow-up, HeLa cells, western blot, powder samples (AID 463132)
Details: demethylated PP2A western blot, 1 h, at 0.5 µM, active compounds read high
How it was run: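 Test system: HeLa cells, endogenous PME-1 | Dosing: Single compound dose of 0.5 µM | Times: 1 h compound treatment, 37 °C | Technique: HRP-antibody immunoblot, chemiluminescence | Measure: % inhibition of PP2A demethylation signal | Controls: High DMSO cells, low empty blot region | Medium: FCS-supplemented medium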

Protein phosphatase methylesterase 1 (Homo sapiens), sequence (Q9Y570 whole entry, looked up): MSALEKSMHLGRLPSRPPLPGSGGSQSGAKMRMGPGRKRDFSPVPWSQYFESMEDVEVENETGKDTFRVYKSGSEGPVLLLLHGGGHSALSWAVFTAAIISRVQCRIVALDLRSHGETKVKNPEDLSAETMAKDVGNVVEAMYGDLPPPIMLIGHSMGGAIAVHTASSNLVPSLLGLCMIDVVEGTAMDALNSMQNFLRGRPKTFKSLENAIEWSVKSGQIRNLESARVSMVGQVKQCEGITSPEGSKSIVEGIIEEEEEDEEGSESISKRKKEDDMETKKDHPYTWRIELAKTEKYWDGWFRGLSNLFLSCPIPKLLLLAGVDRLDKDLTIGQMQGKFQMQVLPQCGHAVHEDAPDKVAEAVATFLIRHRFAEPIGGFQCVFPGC

With `COC(=O)N1C(=O)[C@](c2ccccc2)(C2CCCC2)N1C(=O)OC` the inhibition was 85%.
`COC(=O)N1C(=O)[C@](c2ccccc2)(C2CCCCC2)N1C(=O)OC` showed an inhibition of 85%.
